Results taken from PubChem BioAssay AID821 (SRMLSC, 2007).
pEC50: −log10 of the molar value. Active and inactive are the calls of the source.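 The calls were made as follows: active = compounds whose fitted half-maximal concentration for reducing fibroblast viability is 100 µM or lower; inactive = the rest.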

Tested on: LL 47 lung fibroblast viability, ATP luminescence
Assay: LL 47 lung fibroblast growth inhibition, concentration-response, selectivity test for endothelial growth inhibitor program, cellular, luminescent ATP readout (AID 821)
Summary of the method: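 Test system: human lung fibroblasts, LL 47 line / Amount: 1,150 cells/well / Schedule: 72 h compound treatment at 37 °C after overnight attachment / Technique: CellTiter-Glo luminescence readout of viable cells / Measure: percent viability relative to untreated wells, EC50 via 4-parameter fit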

Compound	pEC50	EC50
O=C(NNC(=O)c1ccc([N+](=O)[O-])o1)c1ccccc1	4.93	
Cc1cc(C)c2c(=O)n(CC(=O)NCCCN3CCN(c4ccccc4F)CC3)sc2n1	4.99	
COc1cc(NC(=O)c2cccs2)c(C(=O)OCC(=O)NCc2ccccc2)cc1OC	4.69	
O=c1[nH]c(Nc2nc3ccccc3o2)nc2c1CCCC2	5.34	
CCCc1[nH]nc2c1C(c1ccc(Br)s1)C(C#N)=C(N)O2 (configuration not stated)	5.02	
O=c1cc(-c2ccccc2)[nH]n1-c1nc2ccccc2[nH]1	5.25	
COc1ccc(-c2cc(C#N)nc(N3CCNCC3)n2)cc1	4.93	
CCOC(=O)CSc1cccc2cccnc12	4.90	
O=C(Nc1ccc(-c2nc3c(ccc4ccccc43)o2)cc1)c1ccco1	4.96	
COC(=O)CS(=O)(=O)c1nnc([C@H](Cc2ccccc2)NC(=O)OC(C)(C)C)o1	5.10	
CCCCCCOC(=O)C(C#N)c1nc2ccccc2nc1N1CCN(CC)CC1 (configuration not stated)	4.76	
COc1cc(/C=C(/C(=O)c2cccs2)c2nc3ccccc3[nH]2)cc(OC)c1O	5.06	
CCOC(=O)c1c(NC(=O)CCl)sc(C(=O)N(CC)CC)c1C	5.20	
Cc1ccc(-c2nn3c(C)nnc3s2)cc1NC(=O)c1ccc(-c2cccc(Cl)c2)o1	4.88	
CCOC(=O)c1c(CC(C)C)csc1NC=O	4.69	
CCc1[nH]nc2c1C(c1ccc(Br)s1)C(C#N)=C(N)O2 (configuration not stated)	4.87	
CC1=CC(C)(C)Nc2ccc(OC(=O)c3cccnc3)cc21	5.13	
Cc1cccc(NC(=O)Nc2cccc(Oc3c(F)c(F)c(F)c(F)c3F)c2)c1	4.76	
O=C(Nc1nnc(-c2ccccc2SCc2ccccc2F)s1)Nc1ccccc1F	4.79	
Cc1nn(-c2nc3ccccc3s2)c(N)c1Sc1ccc(F)cc1	4.89	
COc1cc(NC(=O)Nc2cccc(Cl)c2)c(OC)cc1NC(=O)CN1CCCCC1	4.69	

Compound	pEC50	EC50
COc1ccc(C(=O)Oc2c(CN3CCOCC3)cc(Cl)c3cccnc23)cc1	5.21	
COCc1cc(CN2CCCC2)c(O)c2ncccc12	4.93	
Cc1cc(NC(c2cccnc2)c2ccc3cccnc3c2O)no1 (configuration not stated)	5.53	
O=C(Oc1ccccc1-c1nnco1)c1ccc(Cl)cc1	5.30	
Cc1cc2c(N=O)c(NO)ccc2[nH]1	5.53	
Cn1c(=O)n(C)c2cc(C(=O)Nc3ccc4c(c3)OCO4)ccc21	4.89	
CCC(C)(C)n1nnnc1C(c1cc2cc(C)cc(C)c2[nH]c1=O)N1CCN(Cc2ccc3c(c2)OCO3)CC1 (configuration not stated)	5.01	
N=c1c2c(ncn1CCN1CCOCC1)Oc1ccc3ccccc3c1C2c1ccccc1 (configuration not stated)	4.76	
CC1(C)Cc2c(c(N3CCOCC3)nc3snc(N)c23)CO1	4.96	
CCOc1cccc(-n2nnnc2-c2ccc(OC)cc2)c1	4.70	
Oc1ccc(Cl)cc1-c1cc(-c2ccco2)[nH]n1		> 10 µM (inactive)
O=c1ccsn1Cc1ccccc1	5.12	
CCN(CCNC(=O)C1CCN(Cc2nc(-c3ccc(Cl)cc3)oc2C)CC1)c1ccccc1	4.75	
O=C1Nc2ccccc2/C1=C/C(=O)c1cccs1	5.17	
O=S(=O)(CCN(CCS(=O)(=O)C(F)(F)F)CC1CCCO1)C(F)(F)F (configuration not stated)	5.23	
COc1ccc2oc(=O)c(-c3nnc(NCc4ccco4)s3)cc2c1	5.10	
COc1ccc(Nc2nc(N3CCCC3)nc3ccccc23)c(OC)c1	4.84	
COc1ccc(S(=O)(=O)N2N=C(C)Oc3ccccc3C2=O)cc1	4.71	
COc1ccc(S(=O)(=O)Nc2ccc(O)c3ccccc23)cc1	4.88	
COc1ccc2c(c1)c1nc3ccccc3nc1n2CC(=O)OC(C)C	4.81	
COc1ccc(C(=O)Nc2ccccc2C(=O)N(Cc2ccco2)C(C(N)=O)C(C)C)cc1 (configuration not stated)	4.76	

Compound	pEC50	EC50
CC1CC(C)CN(S(=O)(=O)c2ccc(C(=O)Nc3nnc(-c4cccs4)o3)cc2)C1 (configuration not stated)	5.07	
C=CCn1c(SCC(=O)c2c(N)n(CCC)c(=O)n(C)c2=O)nc2sc(CC)cc2c1=O	4.82	
CCOC(=O)c1sc(SCC(=O)Nc2ccc(N(C)C)cc2)nc1N	4.93	
CCOC(=O)c1cnc(-n2nc(C)cc2C)nc1Nc1ccc(N(C)C)cc1	4.84	
N#Cc1cc2sc3nnc(-c4ccncc4)n3c2cc1C#N	4.81	
COc1ccc(-n2nnnc2S(=O)(=O)CC(=O)N2CCCCC2)cc1	5.21	
COc1cccc(C(=O)Oc2c(CN3CCOCC3)cc(Cl)c3cccnc23)c1	5.23	
CCn1c(=O)cc(C(=O)OC)sc1=Nc1ccc(F)c(F)c1	4.76	
COc1ccc(C2=Nn3c(nnc3C3CCCCC3)SC2)cc1OC	4.85	
O=C(CSc1cccc2cccnc12)N1CCCC1	4.90	
Cc1ccc(C)n1NC(=O)c1ccccc1O	4.99	
CC1(C)CC(=O)C2=C(C1)Oc1nc3ccccc3cc1C2C(C#N)C#N (configuration not stated)	4.84	
COc1ccc(OC)c(CCNC(=O)Cn2sc3nc(C)cc(C)c3c2=O)c1	4.93	
CS(=O)(=O)c1nc(-c2cccs2)cc(C(F)(F)F)n1	5.14	
CC(C)CNC(=O)c1coc(=O)c(Br)c1	4.69	
CC(=O)SC(C[N+](=O)[O-])c1cn(C(C)=O)c2ccccc12 (configuration not stated)	4.93	
COc1cc(C(=O)Oc2c(CN3CCOCC3)cc(Cl)c3cccnc23)cc(OC)c1OC	5.39	
CC(Nc1nc(N2CCCC2)nc2ccccc12)c1ccccc1 (configuration not stated)	4.93	
COc1ccc(NC(=O)/C(Cl)=C(/Cl)S(=O)(=O)Cc2ccccc2)cn1	5.21	
CCC(=O)N1c2ccc(S(=O)(=O)CCC(=O)N3CCn4c3nc3ccccc34)cc2CC1C (configuration not stated)	5.02	
CCC(C)(C)NC(=O)C(c1ccc(C)o1)N(Cc1cccs1)C(=O)Cn1nnc2ccccc21 (configuration not stated)	4.86	

Compound	pEC50	EC50
CCN(CC)c1ccc2c(c1)oc(=O)c1c(Cl)cc(=O)oc12	5.14	
O=c1[nH]c2cc3c(cc2cc1C(c1nnnn1Cc1ccccc1)N1CCCCCC1)OCCO3 (configuration not stated)	4.72	
COc1cc(/C=C/c2ccc3cccc(OC)c3n2)c(OC(C)=O)c([N+](=O)[O-])c1	4.77	
COc1cc(C(C[N+](=O)[O-])c2c(-c3ccccc3)cc3ccccn23)cc(OC)c1OC (configuration not stated)	4.73	
CN1CCN(Cc2cc(COCc3ccccc3)c3cccnc3c2O)CC1	5.53	
COc1ccc(-c2ccc(C#N)c(SCC(=O)Nc3sc4c(c3C#N)CCC4)n2)cc1OC	4.70	
O=C(c1nn2c(C(F)(F)F)cc(-c3ccco3)nc2c1Br)N1CCCc2ccccc21	5.32	
CC1CC(C)CN(S(=O)(=O)c2ccc(C(=O)NCCCn3ccnc3)cc2)C1 (configuration not stated)	5.75	
Oc1c(C(Nc2ccccn2)c2ccccn2)ccc2cccnc12 (configuration not stated)	5.26	
CCN(CC)CCn1c2ccccc2c2cnc(N)c(C#N)c21	5.02	
Oc1c(CN2CCN(c3ccccn3)CC2)cc(Cl)c2cccnc12	5.26	
CCOC(=O)C(C(C)=O)c1c(Br)c(O)c(O)c2c(C(=O)c3ccc(C)cc3)coc12 (configuration not stated)	5.06	
CN(CCO)c1cc(Sc2nc3ccccc3s2)c2nonc2c1[N+](=O)[O-]	4.73	
CCOC(=O)c1cnc(-n2nc(C)cc2C)nc1NCCc1ccccc1	4.85	
O=C(Nc1nc(NC(=O)c2ccco2)n(-c2ccccc2)n1)c1ccccc1	4.94	
CC1=NOC(=O)/C1=C/c1ccc(-c2ccc(Cl)cc2)o1	4.86	
CC(C)=CCC/C(C)=C/CCC(C)NCCN1CCNCC1 (configuration not stated)	4.98	
Cc1ccc2oc3c(c(=O)c2c1)C(c1cccc(Br)c1)N(Cc1ccco1)C3=O (configuration not stated)	4.74	
COc1ccc(C2Oc3ccccc3C3=C2C(c2cccs2)n2ncnc2N3)cc1 (configuration not stated)	4.72	
